Assay results: ChEMBL document CHEMBL1165906, “Cytotoxic N-(fluorenyl-9-methoxycarbonyl) (Fmoc)-dipeptides: structure-activity relationships and synergistic studies” (Eur J Med Chem, 2010)
Active and inactive are the calls of the source. No cut-off for these calls is given here.

Columns and labels:
[1] = Cytotoxicity against human Hep3B cells after 72 hrs by MTT assay; format: functional, cell-based, Hep 3B2
Outline: (§1)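 Freshly trypsinized cells were seeded at 5000–10,000 per well in 96-well plates. Attached cells were given MTT (0.5 mg/ml, 1 h), solubilized in DMSO and read at 550 nm. IC₅₀ came from survival curves as mean ± S.E.M., n = 2.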

HepG2 = assay: Cytotoxicity against human HepG2 cells after 72 hrs by MTT assay; format: functional, cell-based; details: HepG2, 72 h; outline: as §1
MDA-MB-231 = assay: Cytotoxicity against human MDA-MB-231 cells after 72 hrs by MTT assay; format: functional, cell-based; details: MDA-MB-231, 72 h
Outline: (§2)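 Freshly trypsinized cells were seeded at 5000–10,000 per well in 96-well plates. […] Attached cells were given MTT (0.5 mg/ml, 1 h), solubilized in DMSO and read at 550 nm. IC₅₀ came from survival curves as mean ± S.E.M., n = 2.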

MCF7 = assay: Cytotoxicity against human MCF7 cells after 72 hrs by MTT assay; format: functional, cell-based; details: MCF7, 72 h; outline: as §2
Ca9-22 = assay: Cytotoxicity against human Ca9-22 cells after 72 hrs by MTT assay; format: functional, cell-based; details: Ca9-22, 72 h; outline: as §2
A549 = assay: Cytotoxicity against human A549 cells after 72 hrs by MTT assay; format: functional, cell-based; details: A549, 72 h; outline: as §2
Hepatitis C virus [2] = assay: Antiviral activity against HCV infected in human Huh7 cells assessed as inhibition of viral replication at 10 uM after 4 days; format: functional, Hepacivirus hominis; details: Huh-7, 96 h
Outline: (§3)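 Ava5 cells, Huh-7 hepatoma cells carrying a subgenomic HCV replicon, seeded at 5 ×10⁴ per well in 24-well plates and treated for 4 days. Cell extracts were normalized by protein assay and 5 µg was run on 8% SDS-PAGE and transferred to PVDF. Blots were blocked in 5% skim milk and probed for NS3 with GAPDH as loading control. Signals came from HRP secondaries and ECL and were quantified by densitometry.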

Hepatitis C virus [3] = assay: Antiviral activity against HCV infected in human Huh7 cells assessed as inhibition of viral replication at 5 uM after 4 days; format: functional, organism-based; details: Hepacivirus hominis, Huh-7; outline: as §3

Compound | IC50 [1] | IC50 (HepG2) | IC50 (MDA-MB-231) | IC50 (MCF7) | IC50 (Ca9-22) | IC50 (A549) | inhibition at 10 µM (Hepatitis C virus [2]) | inhibition (Hepatitis C virus [3])
O=C(N[C@@H](Cc1ccccc1)C(=O)N[C@H](COC(=O)c1ccccc1)Cc1ccccc1)OCC1c2ccccc2-c2ccccc21 | > 55 µM | > 55 µM | > 55 µM | > 55 µM | > 55 µM | – | – | –
O=C(N[C@@H](Cc1ccc2ccccc2c1)C(=O)N[C@H](COC(=O)c1ccccc1)Cc1ccccc1)OCC1c2ccccc2-c2ccccc21 | > 55 µM | > 55 µM | > 55 µM | > 55 µM | > 55 µM | > 55 µM | – | –
O=C(N[C@@H](Cc1ccc2ccccc2c1)C(=O)N[C@@H](CO)Cc1ccccc1)OCC1c2ccccc2-c2ccccc21 | – | – | > 55 µM | > 55 µM | – | > 55 µM | – | –
O=C(N[C@@H](Cc1ccccc1)C(=O)N[C@@H](CO)Cc1ccccc1)OCC1c2ccccc2-c2ccccc21 | > 55 µM | > 55 µM | > 55 µM | > 55 µM | > 55 µM | > 55 µM | – | –
CC(=O)OC[C@@H](Cc1ccccc1)NC(=O)[C@H](Cc1ccc(O)cc1)NC(=O)OCC1c2ccccc2-c2ccccc21 | – | – | > 55 µM | > 55 µM | – | > 55 µM | – | –
CC(C)[C@H](NC(=O)OCC1c2ccccc2-c2ccccc21)C(=O)N[C@@H](CO)Cc1ccccc1 | – | – | > 55 µM | > 55 µM | – | > 55 µM | – | –
O=C(N[C@@H](Cc1ccc(O)cc1)C(=O)N[C@@H](COC(=O)c1ccccc1)Cc1ccccc1)OCC1c2ccccc2-c2ccccc21 | > 55 µM | > 55 µM | > 55 µM | > 55 µM | – | – | 87% | inactive
CC(C)[C@H](NC(=O)OCC1c2ccccc2-c2ccccc21)C(=O)N[C@H](COC(=O)c1ccccc1)Cc1ccccc1 | > 55 µM | > 55 µM | > 55 µM | > 55 µM | – | > 55 µM | – | –
COc1cccc2c1C(=O)c1c(O)c3c(c(O)c1C2=O)C[C@@](O)(C(=O)CO)C[C@@H]3O[C@H]1C[C@H](N)[C@H](O)[C@H](C)O1 [DOXORUBICIN] | – | – | 0.1 µM | – | 1.3 µM | 0.4 µM | – | –
O=C(N[C@@H](Cc1ccc2ccccc2c1)C(=O)N[C@@H](COC(=O)c1ccccc1)Cc1ccccc1)OCC1c2ccccc2-c2ccccc21 | – | – | > 55 µM | – | – | – | – | –
O=C(N[C@@H](Cc1ccc(O)cc1)C(=O)N[C@H](COC(=O)c1ccccc1)Cc1ccccc1)OCC1c2ccccc2-c2ccccc21 | – | > 55 µM | – | – | – | – | – | –
CC(C)[C@H](NC(=O)OCC1c2ccccc2-c2ccccc21)C(=O)N[C@H](CO)Cc1ccccc1 | > 55 µM | – | > 55 µM | > 55 µM | – | > 55 µM | – | –
CC(=O)OC[C@H](Cc1ccccc1)NC(=O)[C@H](Cc1c[nH]c2ccccc12)NC(=O)OCC1c2ccccc2-c2ccccc21 | > 55 µM | – | – | > 55 µM | – | – | – | –
CC(=O)OC[C@H](Cc1ccccc1)NC(=O)[C@@H](NC(=O)OCC1c2ccccc2-c2ccccc21)C(C)C | > 55 µM | – | > 55 µM | > 55 µM | > 55 µM | > 55 µM | – | –
O=C(N[C@@H](Cc1ccc2ccccc2c1)C(=O)N[C@H](CO)Cc1ccccc1)OCC1c2ccccc2-c2ccccc21 | > 55 µM | – | > 55 µM | > 55 µM | – | – | – | –
O=C(N[C@@H](Cc1ccccc1)C(=O)N[C@H](CO)Cc1ccccc1)OCC1c2ccccc2-c2ccccc21 | > 55 µM | > 55 µM | > 55 µM | > 55 µM | > 55 µM | > 55 µM | – | –
O=C(N[C@@H](Cc1ccccc1)C(=O)N[C@@H](COC(=O)c1ccccc1)Cc1ccccc1)OCC1c2ccccc2-c2ccccc21 | > 55 µM | – | > 55 µM | > 55 µM | > 55 µM | – | – | –
O=C(N[C@@H](Cc1ccc(O)cc1)C(=O)N[C@H](CO)Cc1ccccc1)OCC1c2ccccc2-c2ccccc21 | – | – | > 55 µM | > 55 µM | – | > 55 µM | – | –
CC(=O)OC[C@H](Cc1ccccc1)NC(=O)[C@H](Cc1ccccc1)NC(=O)OCC1c2ccccc2-c2ccccc21 | > 55 µM | > 55 µM | > 55 µM | > 55 µM | > 55 µM | – | – | –
CC(=O)OC[C@H](Cc1ccccc1)NC(=O)[C@H](Cc1ccc2ccccc2c1)NC(=O)OCC1c2ccccc2-c2ccccc21 | > 55 µM | – | – | – | – | – | – | –
CC(=O)OC[C@@H](Cc1ccccc1)NC(=O)[C@H](Cc1ccc2ccccc2c1)NC(=O)OCC1c2ccccc2-c2ccccc21 | – | – | > 55 µM | – | – | – | – | –
CC(=O)OC[C@@H](Cc1ccccc1)NC(=O)[C@H](Cc1ccccc1)NC(=O)OCC1c2ccccc2-c2ccccc21 | – | – | – | > 55 µM | – | – | – | –
CC(=O)OC[C@H](Cc1ccccc1)NC(=O)[C@H](Cc1ccc(O)cc1)NC(=O)OCC1c2ccccc2-c2ccccc21 | > 55 µM | – | > 55 µM | > 55 µM | > 55 µM | > 55 µM | – | –
O=C(N[C@@H](Cc1c[nH]c2ccccc12)C(=O)N[C@@H](COC(=O)c1ccccc1)Cc1ccccc1)OCC1c2ccccc2-c2ccccc21 | – | – | – | – | – | – | 72% | inactive
CC(C)[C@H](NC(=O)OCC1c2ccccc2-c2ccccc21)C(=O)N[C@@H](COC(=O)c1ccccc1)Cc1ccccc1 | – | > 55 µM | > 55 µM | > 55 µM | – | > 55 µM | – | –
O=C(N[C@@H](Cc1c[nH]c2ccccc12)C(=O)N[C@H](CO)Cc1ccccc1)OCC1c2ccccc2-c2ccccc21 | > 55 µM | – | > 55 µM | > 55 µM | > 55 µM | – | – | –
